Screens from PubChem.
Ecoli WT expand: blocks growth of wild type E. coli BW25113. OD600 absorbance. growth inhibition, % at 100 µM. actives 0.15% (n = 98,000). AID 710;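 active = growth inhibition above about 50% at one test dose, limit read from the data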;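 also: growth measured after 20 h incubation at 37 °C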
Ecoli tolC: blocks growth of E. coli BW25113 tolC mutant | OD615 | growth inhibition, % at 10 µM (by protocol) | actives 2.2% (n = 65,000);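 active = growth inhibition at or above a cutoff equal to the mean over every tested compound plus 3 SD, cut at about 60% in these data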;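 also: growth measured after 20 h incubation at 37 °C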
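test system = E. coli BW25113 ΔtolC::kan bacteria | medium = LB with kanamycin 50 µg/mL | signal = OD at 615 nm | schedule = 37 °C, 20 h exposure | evaluation = % inhibition of E. coli growth | compound dosing = one dose of 10 µM final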
Cav3 T inh: inhibitors of human Cav3.2 T-type calcium channel; Cav3.2-expressing cells, Fluo-4 calcium fluorescence FDSS; active compounds read low; B-score at 10 µM; actives 4% (n = 100,000);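 active = single-dose well whose peak fluorescence ratio is a statistical outlier from its plate by either plate-standardised score or position-corrected B-score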
PostGolgi yeast: growth inhibition of a yeast mutant, post-Golgi transport screen. actives 0.9% (n = 98,000). post-Golgi transport phenotypic cell assay. inhibition, % at 10 µM;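 also: yeast cells grown in 1536-well plates; yeast grown about 18 h at 30C before absorbance read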
PostGolgi ctrl: inhibits growth of the yeast control strain. efflux-deficient yeast background strain, growth absorbance A615, 16 h. actives 5% (n = 98,000). inhibition, % at 10 µM. AID 738
Each line names hits and unclear results; the compound was inactive in the other large screens. Shown are actives, neighbours in structure and some others; about 8.4% of the full set was active somewhere. Rule as the data show it, unless noted: active = inhibition above about 30%; inactive = the rest.

Cc1ccccc1CSc1nnc(-c2ccco2)n1Cc1ccco1	PostGolgi ctrl 39
CCCOc1ccc(C(=O)NNC(=S)NC(C)=O)cc1	Ecoli WT expand 88, PostGolgi yeast 47, PostGolgi ctrl 32 (no result: Ecoli tolC)
COc1ccccc1CC(=O)N(CCC#N)CCC#N	none (no result: Ecoli WT expand, PostGolgi yeast, PostGolgi ctrl)
CC(C)(CO)C(O)C(=O)NCCC#N (configuration not stated)	none (no result: Ecoli WT expand, Ecoli tolC, PostGolgi yeast, PostGolgi ctrl)
CCn1c(SCC(=O)NCCc2ccccc2)nnc1-c1cccs1	none
COc1ccc(/C(O)=C2/C(=O)C(=O)N(CC3CCCO3)C2c2cccc(O)c2)cc1 (configuration not stated)	none (no result: Ecoli tolC, Cav3 T inh)
O=C(Cn1c(C(=O)NCC2CCCO2)cc2sccc21)c1ccccc1 (configuration not stated)	none
COC(=O)c1ccc(OC)c(CSc2nnc(COc3ccccc3)o2)c1	Ecoli tolC 62
Cc1cc(C)nc(SCC2COc3ccccc3O2)n1 (configuration not stated)	none
Nc1ccc(C2(c3ccc(N)cc3)C(=O)Nc3ccccc32)cc1	none (no result: Ecoli tolC)
O=C(C1CCCN(S(=O)(=O)c2ccc(F)cc2)C1)N1CCCC1 (configuration not stated)	none
C=CCc1c(C)nc(SC)nc1Nc1ccc(C(C)=O)cc1	PostGolgi ctrl 31
O=C(Nc1ccc(S(=O)(=O)Nc2ccccc2)cc1)C1COc2ccccc2O1 (configuration not stated)	Cav3 T inh -3.8 (no result: Ecoli WT expand, Ecoli tolC, PostGolgi yeast, PostGolgi ctrl)
O=C(Cc1c(O)c2ccccc2[nH]c1=O)OC1CCCCC1	none
O=C(Nc1cccc(F)c1)C1CCN(c2nnnn2-c2ccccc2)CC1	Cav3 T inh -7.5
CCC(=O)Nc1ccc(-c2nnc(-c3ccccc3)o2)cc1	PostGolgi ctrl 40
C=CCOc1c(Br)cc(CNc2ccc(NC(=O)CCC)cc2)cc1OCC	Cav3 T inh -5.4 (no result: Ecoli tolC)
Cc1cc(Cl)ccc1OC(C)C(=O)Nc1ccccc1N1CCOCC1 (configuration not stated)	Ecoli tolC 66 (no result: Cav3 T inh)
CC(CC(=O)Nc1ccc(Cl)c([N+](=O)[O-])c1)c1ccccc1 (configuration not stated)	Cav3 T inh -8.7 (no result: Ecoli tolC)
Cc1[nH]c2ccccc2c1C1(O)C(=O)N(Cc2ccc3c(c2)OCO3)c2ccccc21 (configuration not stated)	PostGolgi ctrl 31 (no result: Cav3 T inh)
OC(COc1ccc2cc(Br)ccc2c1)CN1CCN(c2ccccn2)CC1 (configuration not stated)	PostGolgi ctrl 37
CC(=O)C1=C(O)C(=O)N(Cc2ccco2)C1c1ccc2c(c1)OCO2 (configuration not stated)	none
CC(C)(O)C#Cc1ccc(C(=O)NCc2cccs2)s1	none
O=C(/C=C/c1ccccc1)N1CCN(c2ccc([N+](=O)[O-])c(N3CCOCC3)c2)CC1	none (no result: Ecoli tolC)
Cc1cc(/C=C(\C#N)C(=O)Nc2ccccc2)c(C)n1-c1ccc2c(c1)OCO2	PostGolgi ctrl 55 (no result: Ecoli tolC)
CCOc1ccc(-c2[nH]ncc2Oc2ccccc2OC)c(O)c1	Ecoli tolC 94
COc1ccc(-c2noc(C3CCCN(S(=O)(=O)c4cccc(Cl)c4C)C3)n2)cc1OC (configuration not stated)	PostGolgi ctrl 50
Cc1cccc(NC(=O)CSc2nnc(-c3cc(C)n(-c4ccccc4)c3C)o2)c1C	Ecoli tolC 63 (no result: Cav3 T inh)
CCCCCCc1cc2cc(C(=O)NC)c(=N)oc2cc1O	Cav3 T inh -9.3
CCN1CCN(C(c2cc3cccc(C)c3[nH]c2=O)c2nnnn2Cc2ccccc2)CC1 (configuration not stated)	none
Cc1cccc(C(=O)N2CCN(c3ccc([N+](=O)[O-])c(NCc4ccco4)c3)CC2)c1	PostGolgi ctrl 39 (no result: Ecoli tolC)
COC(=O)c1ccccc1NC(=O)c1ccc2c(c1)OCCO2	Ecoli tolC 89
Cn1c(SCC(=O)NCC2CCCO2)nnc1-c1ccc(S(=O)(=O)N2CCCC2)cc1 (configuration not stated)	none
O=C1CN(c2nc3ccccc3n3cnnc23)CC(=O)N1CCc1ccccc1	none
CCCC(=Nc1ccc(N)cc1)C1=C(O)C(C(=O)OC)C(C)(C)CC1=O (configuration not stated)	Cav3 T inh -5.1 (no result: Ecoli tolC)
Cc1cc(C(F)(F)F)c(C#N)c(=O)[nH]1	none (no result: Ecoli WT expand, Ecoli tolC, PostGolgi yeast, PostGolgi ctrl)
Cc1ccc(C(=O)N2CCN(c3ccc([N+](=O)[O-])c(NCc4ccco4)c3)CC2)cc1	none (no result: Ecoli tolC)
Cc1cc(Oc2ccc(C#N)cc2)nc(NCc2ccccc2)n1	PostGolgi ctrl 31 (no result: Ecoli tolC)
N#Cc1c(C(F)(F)F)cc(-c2ccc(Cl)cc2)[nH]c1=O	Cav3 T inh -8.7 (no result: Ecoli tolC)
CC(C)CCn1c(N2CCN(c3cccc(Cl)c3)CC2)nc2c1c(=O)[nH]c(=O)n2C	Cav3 T inh -8.46, PostGolgi ctrl 35.3
